Data as given in ChEMBL document CHEMBL3763060, “Synthesis and evaluation of analogs of the phenylpyridazinone NPD-001 as potent trypanosomal TbrPDEB1 phosphodiesterase inhibitors and in vitro trypanocidals” (Bioorg Med Chem, 2016).
≈ marks a conversion by molar mass, not a printed value.

Assays:
[1] = target: T1, Class 1 phosphodiesterase PDEB1 (Trypanosoma brucei, UniProt Q8WQX9); assay: Inhibition of recombinant Trypanosoma brucei PDEB1 using [3H]-cAMP as substrate after 15 mins by scintillation proximity assay
T1 sequence (Q8WQX9 whole entry): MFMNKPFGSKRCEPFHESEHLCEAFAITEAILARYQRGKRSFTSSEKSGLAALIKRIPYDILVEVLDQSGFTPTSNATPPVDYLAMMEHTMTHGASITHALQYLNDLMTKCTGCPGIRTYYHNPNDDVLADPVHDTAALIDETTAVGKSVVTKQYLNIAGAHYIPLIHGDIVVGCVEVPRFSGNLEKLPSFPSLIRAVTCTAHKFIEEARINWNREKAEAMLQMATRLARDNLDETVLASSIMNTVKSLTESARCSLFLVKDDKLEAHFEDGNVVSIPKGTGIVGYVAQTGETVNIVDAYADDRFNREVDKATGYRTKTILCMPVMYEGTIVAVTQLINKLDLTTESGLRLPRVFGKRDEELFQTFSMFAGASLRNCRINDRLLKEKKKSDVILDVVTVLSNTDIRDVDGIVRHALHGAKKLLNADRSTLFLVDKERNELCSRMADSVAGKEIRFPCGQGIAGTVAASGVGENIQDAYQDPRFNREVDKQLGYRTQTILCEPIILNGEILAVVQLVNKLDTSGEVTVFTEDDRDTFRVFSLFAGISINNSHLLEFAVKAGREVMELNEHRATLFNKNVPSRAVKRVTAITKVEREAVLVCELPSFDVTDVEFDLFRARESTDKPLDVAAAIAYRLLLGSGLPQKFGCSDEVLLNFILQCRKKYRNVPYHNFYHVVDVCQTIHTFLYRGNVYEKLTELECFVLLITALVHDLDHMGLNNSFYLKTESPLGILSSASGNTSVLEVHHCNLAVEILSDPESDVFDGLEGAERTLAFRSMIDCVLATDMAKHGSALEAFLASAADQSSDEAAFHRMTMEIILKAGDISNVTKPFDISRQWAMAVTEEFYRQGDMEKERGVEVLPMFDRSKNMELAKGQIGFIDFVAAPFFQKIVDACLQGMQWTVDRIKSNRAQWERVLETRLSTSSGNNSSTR
Procedure, shortened: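 Inhibition of TbrPDEB1-mediated [³H]-cAMP hydrolysis was read by scintillation proximity assay. Each analog was run in at least two independent experiments.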

[2] = Cytotoxicity against human MRC5 cells assessed as growth inhibition; type: cell-based
Procedure, shortened: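 MRC-5 fibroblasts were grown at 37 °C and 5% CO₂ in Hirumi-9 medium with 10% FCS. Compounds came from 20 mM DMSO stocks, serially pre-diluted 2- or 4-fold in DMSO, then in demineralized water; final DMSO was <1%. Results were reported as −logCC₅₀ with n = 2.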

[3] = target: High affinity cGMP-specific 3',5'-cyclic phosphodiesterase 9A (Homo sapiens, UniProt O76083); assay: Inhibition of full length human recombinant PDE9A3 using [3H]-cAMP as substrate by scintillation proximity assay
High affinity cGMP-specific 3',5'-cyclic phosphodiesterase 9A, sequence (O76083 whole entry): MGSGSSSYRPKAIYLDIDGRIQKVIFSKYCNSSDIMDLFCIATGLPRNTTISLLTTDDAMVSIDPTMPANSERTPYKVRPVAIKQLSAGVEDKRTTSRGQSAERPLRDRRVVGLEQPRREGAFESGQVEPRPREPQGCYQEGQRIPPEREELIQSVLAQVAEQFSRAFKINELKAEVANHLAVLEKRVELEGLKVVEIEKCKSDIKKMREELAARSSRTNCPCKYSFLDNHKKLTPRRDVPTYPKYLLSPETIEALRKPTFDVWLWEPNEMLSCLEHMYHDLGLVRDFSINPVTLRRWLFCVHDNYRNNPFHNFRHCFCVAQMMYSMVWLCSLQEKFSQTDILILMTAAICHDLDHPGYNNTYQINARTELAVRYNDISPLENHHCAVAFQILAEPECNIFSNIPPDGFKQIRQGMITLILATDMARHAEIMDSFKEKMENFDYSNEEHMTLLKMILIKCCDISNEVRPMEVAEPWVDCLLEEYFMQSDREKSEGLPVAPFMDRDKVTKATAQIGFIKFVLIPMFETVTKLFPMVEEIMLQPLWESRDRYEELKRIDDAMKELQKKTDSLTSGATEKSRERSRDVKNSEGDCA

[4] = target: cGMP-dependent 3',5'-cyclic phosphodiesterase (Homo sapiens, UniProt O00408); assay: Inhibition of full length human recombinant PDE2A3 using [3H]-cAMP as substrate by scintillation proximity assay
[5] = target: Dual specificity calcium/calmodulin-dependent 3',5'-cyclic nucleotide phosphodiesterase 1B (Homo sapiens, UniProt Q01064); assay: Inhibition of full length human recombinant PDE1B1 using [3H]-cAMP as substrate by scintillation proximity assay
[6] = Inhibition of full length human recombinant PDE3A1 using [3H]-cAMP as substrate by scintillation proximity assay
[7] = target: High affinity cAMP-specific and IBMX-insensitive 3',5'-cyclic phosphodiesterase 8B (Homo sapiens, UniProt O95263); assay: Inhibition of full length human recombinant PDE8B using [3H]-cAMP as substrate by scintillation proximity assay
High affinity cAMP-specific and IBMX-insensitive 3',5'-cyclic phosphodiesterase 8B, sequence (O95263 whole entry): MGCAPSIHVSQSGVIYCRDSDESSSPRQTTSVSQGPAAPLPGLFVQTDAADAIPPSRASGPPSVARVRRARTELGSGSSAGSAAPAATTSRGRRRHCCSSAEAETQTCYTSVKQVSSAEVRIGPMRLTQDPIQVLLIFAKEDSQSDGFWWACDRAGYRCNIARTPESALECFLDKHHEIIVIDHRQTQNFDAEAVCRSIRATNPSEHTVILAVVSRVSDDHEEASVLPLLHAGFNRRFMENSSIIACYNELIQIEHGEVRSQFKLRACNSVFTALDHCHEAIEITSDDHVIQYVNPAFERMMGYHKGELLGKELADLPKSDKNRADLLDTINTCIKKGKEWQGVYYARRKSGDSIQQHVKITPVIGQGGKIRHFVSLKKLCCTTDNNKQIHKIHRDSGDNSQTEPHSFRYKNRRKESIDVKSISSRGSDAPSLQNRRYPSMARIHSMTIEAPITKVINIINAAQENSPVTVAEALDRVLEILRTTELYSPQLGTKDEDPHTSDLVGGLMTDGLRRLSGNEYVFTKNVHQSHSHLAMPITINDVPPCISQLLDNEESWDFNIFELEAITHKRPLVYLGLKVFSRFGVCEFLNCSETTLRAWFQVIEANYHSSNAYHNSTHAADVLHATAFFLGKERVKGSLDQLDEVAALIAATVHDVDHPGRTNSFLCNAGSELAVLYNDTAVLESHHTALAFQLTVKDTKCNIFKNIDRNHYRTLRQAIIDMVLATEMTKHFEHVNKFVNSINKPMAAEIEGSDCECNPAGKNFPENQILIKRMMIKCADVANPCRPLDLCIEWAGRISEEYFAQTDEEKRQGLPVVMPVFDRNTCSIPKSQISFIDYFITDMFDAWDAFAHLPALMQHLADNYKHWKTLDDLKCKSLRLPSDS

[8] = target: T2, 3',5'-cyclic-AMP phosphodiesterase 4B (Homo sapiens, UniProt Q07343); assay: Inhibition of full length human recombinant PDE4B1 using [3H]-cAMP as substrate by scintillation proximity assay
T2 sequence (Q07343 whole entry): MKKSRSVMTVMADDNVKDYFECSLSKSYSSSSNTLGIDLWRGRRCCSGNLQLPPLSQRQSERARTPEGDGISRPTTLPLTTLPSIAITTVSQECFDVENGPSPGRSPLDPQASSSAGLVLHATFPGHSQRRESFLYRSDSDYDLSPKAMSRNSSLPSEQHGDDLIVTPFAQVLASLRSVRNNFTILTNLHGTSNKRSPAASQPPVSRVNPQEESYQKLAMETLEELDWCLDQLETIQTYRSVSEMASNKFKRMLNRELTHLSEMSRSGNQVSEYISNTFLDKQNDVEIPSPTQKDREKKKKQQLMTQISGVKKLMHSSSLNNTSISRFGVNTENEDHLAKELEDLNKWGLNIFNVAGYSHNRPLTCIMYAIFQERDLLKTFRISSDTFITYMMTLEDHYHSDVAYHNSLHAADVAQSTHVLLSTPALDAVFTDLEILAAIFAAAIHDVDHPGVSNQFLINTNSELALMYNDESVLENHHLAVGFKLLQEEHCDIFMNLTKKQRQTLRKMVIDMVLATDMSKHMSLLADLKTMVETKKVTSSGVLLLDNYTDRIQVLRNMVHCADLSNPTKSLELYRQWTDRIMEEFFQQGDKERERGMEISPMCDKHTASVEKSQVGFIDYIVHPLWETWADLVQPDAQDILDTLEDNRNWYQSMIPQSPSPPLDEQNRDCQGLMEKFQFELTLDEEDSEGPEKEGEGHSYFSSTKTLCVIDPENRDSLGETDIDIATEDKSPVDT

[9] = target: cGMP-specific 3',5'-cyclic phosphodiesterase (Homo sapiens, UniProt O76074); assay: Inhibition of full length human recombinant PDE5A1 using [3H]-cGMP as substrate by scintillation proximity assay
Procedure, shortened: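 Radiolabelled cGMP substrate at 0.5 (final assay level). Scintillation proximity read-out of the full-length recombinant enzyme's hydrolytic activity, run in the presence of test compounds.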

[10] = Solubility of compound in 0.05 M phosphate buffer at pH 7.4; type: physicochemical
[11] = target: Dual 3',5'-cyclic-AMP and -GMP phosphodiesterase 11A (Homo sapiens, UniProt Q9HCR9); assay: Inhibition of full length human recombinant PDE11A4 using [3H]-cAMP as substrate by scintillation proximity assay
Dual 3',5'-cyclic-AMP and -GMP phosphodiesterase 11A, sequence (Q9HCR9 whole entry): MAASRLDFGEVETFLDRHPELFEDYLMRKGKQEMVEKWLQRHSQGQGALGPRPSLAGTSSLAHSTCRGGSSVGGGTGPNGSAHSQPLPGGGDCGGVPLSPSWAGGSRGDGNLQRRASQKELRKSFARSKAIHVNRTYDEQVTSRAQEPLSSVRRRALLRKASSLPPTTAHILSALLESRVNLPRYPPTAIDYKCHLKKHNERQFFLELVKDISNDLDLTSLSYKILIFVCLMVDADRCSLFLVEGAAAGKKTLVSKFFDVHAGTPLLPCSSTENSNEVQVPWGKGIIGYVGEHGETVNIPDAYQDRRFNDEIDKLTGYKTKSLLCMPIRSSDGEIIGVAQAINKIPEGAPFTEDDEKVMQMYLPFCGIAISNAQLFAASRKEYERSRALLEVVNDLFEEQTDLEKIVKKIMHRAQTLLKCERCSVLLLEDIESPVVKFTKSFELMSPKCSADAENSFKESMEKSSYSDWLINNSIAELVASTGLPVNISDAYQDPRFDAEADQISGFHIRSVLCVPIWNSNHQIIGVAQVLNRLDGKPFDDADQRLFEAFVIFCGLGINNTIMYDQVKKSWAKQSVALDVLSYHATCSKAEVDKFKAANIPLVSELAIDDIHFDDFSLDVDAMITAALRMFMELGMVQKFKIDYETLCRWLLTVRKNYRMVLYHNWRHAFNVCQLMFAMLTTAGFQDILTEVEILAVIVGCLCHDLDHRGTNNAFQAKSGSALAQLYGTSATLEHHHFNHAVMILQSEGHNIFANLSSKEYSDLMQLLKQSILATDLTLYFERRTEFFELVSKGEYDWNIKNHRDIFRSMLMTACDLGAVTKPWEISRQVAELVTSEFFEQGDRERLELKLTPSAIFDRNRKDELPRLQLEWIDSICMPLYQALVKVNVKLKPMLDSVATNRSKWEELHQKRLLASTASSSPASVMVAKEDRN

Trypanosoma brucei = assay: Antitrypanosomal activity against Trypanosoma brucei assessed as inhibition of parasite growth after 48 hrs by resazurin assay; type: functional, organism-based
[12] = target: T2, 3',5'-cyclic-AMP phosphodiesterase 4B; assay: Inhibition of full length human recombinant PDE4B2 using [3H]-cAMP as substrate by scintillation proximity assay
[13] = target: cAMP and cAMP-inhibited cGMP 3',5'-cyclic phosphodiesterase 10A (Homo sapiens, UniProt Q9Y233); assay: Inhibition of full length human recombinant PDE10A using [3H]-cAMP as substrate by scintillation proximity assay
cAMP and cAMP-inhibited cGMP 3',5'-cyclic phosphodiesterase 10A, sequence (Q9Y233 whole entry): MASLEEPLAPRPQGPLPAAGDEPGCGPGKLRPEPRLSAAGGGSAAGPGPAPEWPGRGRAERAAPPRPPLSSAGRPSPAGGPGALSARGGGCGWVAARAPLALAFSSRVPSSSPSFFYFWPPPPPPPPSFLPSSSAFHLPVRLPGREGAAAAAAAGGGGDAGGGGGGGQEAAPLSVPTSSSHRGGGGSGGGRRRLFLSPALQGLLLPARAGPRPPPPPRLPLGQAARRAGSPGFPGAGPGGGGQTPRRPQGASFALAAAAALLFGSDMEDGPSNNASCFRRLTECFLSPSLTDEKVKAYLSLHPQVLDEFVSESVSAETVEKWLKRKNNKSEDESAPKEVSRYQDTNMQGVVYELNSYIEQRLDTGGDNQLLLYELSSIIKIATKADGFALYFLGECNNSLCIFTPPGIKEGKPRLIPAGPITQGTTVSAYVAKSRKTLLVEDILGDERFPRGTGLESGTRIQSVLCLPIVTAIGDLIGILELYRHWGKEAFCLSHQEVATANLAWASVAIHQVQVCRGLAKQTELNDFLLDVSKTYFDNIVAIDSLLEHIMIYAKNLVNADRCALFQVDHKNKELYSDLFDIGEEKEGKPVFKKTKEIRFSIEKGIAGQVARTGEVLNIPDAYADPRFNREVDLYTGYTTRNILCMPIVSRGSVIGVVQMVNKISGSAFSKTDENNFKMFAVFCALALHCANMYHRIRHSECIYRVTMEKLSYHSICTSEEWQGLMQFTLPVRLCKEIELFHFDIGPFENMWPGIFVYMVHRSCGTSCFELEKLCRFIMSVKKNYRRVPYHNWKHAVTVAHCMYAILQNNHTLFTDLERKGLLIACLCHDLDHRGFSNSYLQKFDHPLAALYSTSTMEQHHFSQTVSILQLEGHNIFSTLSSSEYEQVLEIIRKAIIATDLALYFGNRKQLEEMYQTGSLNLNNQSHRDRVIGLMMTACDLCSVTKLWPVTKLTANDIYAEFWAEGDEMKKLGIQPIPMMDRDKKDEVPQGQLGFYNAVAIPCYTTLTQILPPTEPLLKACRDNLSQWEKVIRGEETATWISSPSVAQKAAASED

[14] = Inhibition of Trypanosoma brucei PDEB2 using [3H]-cAMP as substrate after 15 mins by scintillation proximity assay
[15] = target: 3',5'-cyclic-AMP phosphodiesterase 4D (Homo sapiens, UniProt Q08499); assay: Inhibition of full length human recombinant PDE4D3 using [3H]-cAMP as substrate by scintillation proximity assay
3',5'-cyclic-AMP phosphodiesterase 4D, sequence (Q08499 whole entry): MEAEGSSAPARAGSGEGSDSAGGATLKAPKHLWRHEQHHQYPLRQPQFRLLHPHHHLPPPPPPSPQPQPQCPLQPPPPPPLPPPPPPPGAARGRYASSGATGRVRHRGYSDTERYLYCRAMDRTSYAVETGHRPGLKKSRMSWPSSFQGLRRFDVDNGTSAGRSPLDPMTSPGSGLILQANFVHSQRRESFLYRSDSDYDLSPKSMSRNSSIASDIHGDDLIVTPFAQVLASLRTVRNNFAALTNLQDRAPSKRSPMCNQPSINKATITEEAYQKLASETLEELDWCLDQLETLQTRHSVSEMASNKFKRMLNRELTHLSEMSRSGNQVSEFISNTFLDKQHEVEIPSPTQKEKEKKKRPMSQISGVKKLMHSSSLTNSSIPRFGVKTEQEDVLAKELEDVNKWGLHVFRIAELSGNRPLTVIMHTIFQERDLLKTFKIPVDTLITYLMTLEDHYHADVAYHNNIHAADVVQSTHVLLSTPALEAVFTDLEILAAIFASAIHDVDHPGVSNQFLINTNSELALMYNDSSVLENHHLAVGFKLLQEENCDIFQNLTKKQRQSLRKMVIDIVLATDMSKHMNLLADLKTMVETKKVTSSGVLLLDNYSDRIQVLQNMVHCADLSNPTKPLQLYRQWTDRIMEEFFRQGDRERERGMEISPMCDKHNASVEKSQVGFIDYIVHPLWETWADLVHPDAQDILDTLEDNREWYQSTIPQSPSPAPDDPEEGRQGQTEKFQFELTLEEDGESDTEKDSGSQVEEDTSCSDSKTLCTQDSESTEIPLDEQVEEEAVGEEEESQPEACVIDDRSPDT

[16] = target: High affinity 3',5'-cyclic-AMP phosphodiesterase 7A (Homo sapiens, UniProt Q13946); assay: Inhibition of full length human recombinant PDE7A1 using [3H]-cAMP as substrate by scintillation proximity assay
[17] = tested on: Trypanosoma brucei brucei; assay: Antitrypanosomal activity against suramin-sensitive Trypanosoma brucei brucei Squib427 assessed as inhibition of parasite growth; type: functional, organism-based
Procedure, shortened: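 Bloodstream-form trypomastigotes of Squib-427 were grown at 37 °C and 5% CO₂ in Hirumi-9 medium with 10% FCS. Compounds came from 20 mM DMSO stocks, pre-diluted 2- or 4-fold serially in DMSO, then diluted in demineralized water; final DMSO was <1%. Results were reported as −logEC₅₀ with n = 2.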

[18] = Selectivity index, ratio of CC50 for human MRC5 cells to EC50 for suramin-sensitive Trypanosoma brucei brucei Squib427; type: toxicity, cell-based; conditions: read-out: Ratio CC50/EC50
Procedure, shortened: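 The index was calculated as CC₅₀ in MRC-5 fibroblasts divided by EC₅₀ against T. b. brucei. Both came from parallel assays in Hirumi-9 medium with 10% FCS at 37 °C and 5% CO₂, each n = 2.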

[19] = Selectivity ratio of IC50 for Trypanosoma brucei recombinant PDEB1 to IC50 for full length human recombinant PDE4B1

Row | Compound | IC50 [1] | CC50 [2] | IC50 [8] | EC50 [17] | selectivity ratio [18] | also measured
1 | COc1ccc(C2=NN(C3CCCCCC3)C(=O)CC2)cc1OC | 10000 nM |  |  |  |  | 
2 | COc1ccc(-c2nn(C3CCCCCC3)c(=O)c3ccccc23)cc1OC | > 10000 nM |  |  |  |  | 
3 | COc1ccc(C2=NN(C3CCCCCC3)C(=O)[C@@H]3CC=CC[C@H]23)cc1OCCCCOc1ccc(-c2nnn[nH]2)cc1 (racemic) |  | 6310 nM | 0.631 nM | 20 nM |  | IC50 [3]: > 10000 nM; IC50 [4]: 6310 nM; IC50 [5]: 3980 nM; pIC50 [6]: 6.9; IC50 [7]: 3980 nM; IC50 [9]: 2000 nM; solubility [10]: 75 µM (≈ 43.9 µg/mL); IC50 [11]: 2000 nM; IC50 (Trypanosoma brucei): 80 nM; IC50 [12]: 0.501 nM; IC50 [13]: 501 nM; IC50 [14]: 3 nM; pIC50 [14]: 8.5; IC50 [15]: 0.631 nM; IC50 [16]: 3160 nM
4 | COc1ccc(C2=NN(C3CCCCCC3)C(=O)[C@@H]3CC=CC[C@H]23)cc1OCCCCOc1ccc(-c2nnnn2C)cc1 (racemic) | 10 nM | > 63100 nM | 0.631 nM | 501 nM | > 125 | solubility [10]: < 2 µM; Ratio IC50 [19]: 16
5 | COc1ccc(C2=NN(C3CCCCCC3)C(=O)[C@@H]3CC=CC[C@H]23)cc1OCCCCOc1ccc(C(=O)O)cc1 (racemic) | 316 nM |  | 0.316 nM |  |  | Ratio IC50 [19]: 1000
6 | COCCOc1cc(C2=NN(C3CCCCCC3)C(=O)[C@@H]3CC=CC[C@H]23)ccc1OC (racemic) | 79.4 nM | 25100 nM |  | 794 nM | 32 | 
7 | COc1ccc(C2=NN(C3CCCCCC3)C(=O)[C@@H]3CC=CC[C@H]23)cc1OC (racemic) | 316 nM |  | 0.631 nM |  |  | Ratio IC50 [19]: 501
8 | COc1ccc(C2=NN(C3CCCCCC3)C(=O)[C@@H]3CCCC[C@H]23)cc1OC (racemic) | 1580 nM |  |  |  |  | 
9 | COc1ccc(C2=NN(C3CCCCCC3)C(=O)[C@@H]3CC=CC[C@H]23)cc1 (racemic) | 3980 nM |  |  |  |  | 
10 | COc1ccc(C2=NN(C3CCCCCC3)C(=O)[C@@H]3CC=CC[C@H]23)cc1OCCCCn1cnc2ncncc21 (racemic) | 15.8 nM | 39800 nM | 1.58 nM | 200 nM | 200 | Ratio IC50 [19]: 10
11 | COc1ccc(C2=NN(C(C)C)C(=O)[C@@H]3CCCC[C@H]23)cc1OC (racemic) | 2000 nM |  |  |  |  | 
12 | COc1cccc(C2=NN(C3CCCCCC3)C(=O)[C@@H]3CC=CC[C@H]23)c1 (racemic) | 100000 nM |  |  |  |  | 
13 | COc1ccc(C2=NN(C3CCCCCC3)C(=O)[C@@H]3CC=CC[C@H]23)cc1OCc1ccccn1 (racemic) | 100 nM |  |  |  |  | 
14 | COc1ccc(C2=NN(C3CCCCCC3)C(=O)[C@@H]3CC=CC[C@H]23)cc1OCCCCCc1ccccc1 (racemic) | 63.1 nM | > 63100 nM |  | 5010 nM | > 13 | 
15 | COc1ccc(C2=NN(C3CCCCCC3)C(=O)[C@@H]3CC=CC[C@H]23)cc1OCCCCOc1ccc(-n2ccnc2)cc1 (racemic) | 12.6 nM | 39800 nM | 0.2 nM | 1000 nM | 40 | Ratio IC50 [19]: 63
16 | COc1ccc(C2=NN(C3CCCCCC3)C(=O)[C@@H]3CC=CC[C@H]23)cc1OCCCCOc1ccc(-c2nnn(C)n2)cc1 (racemic) | 3.16 nM | > 63100 nM | 0.501 nM | 251 nM | > 251 | solubility [10]: < 2 µM; Ratio IC50 [19]: 6
17 | COc1ccc(C2=NN(C3CCCCCC3)C(=O)[C@@H]3CC=CC[C@H]23)cc1OCc1cccc(OC)c1OC (racemic) | 79.4 nM | 3980 nM |  | 1580 nM | 2.5 | 
18 | COc1cc(COc2cc(C3=NN(C4CCCCCC4)C(=O)[C@@H]4CC=CC[C@H]34)ccc2OC)cc(OC)c1 (racemic) | 126 nM | 12600 nM |  | 1000 nM | 12.6 | 
19 | COc1ccc(C2=NN(C3CCCCCC3)C(=O)[C@@H]3CC=CC[C@H]23)cc1OCCO (racemic) | 100 nM | 31600 nM |  | 2000 nM | 16 | 
20 | COc1ccc(C2=NN(C3CCCCCC3)C(=O)[C@@H]3CC=CC[C@H]23)cc1OCCc1ccc(N(C)C)cc1 (racemic) | 63.1 nM | > 63100 nM |  | 1000 nM | > 63 | 
21 | COc1ccc(C2=NN(C3CCCCCC3)C(=O)[C@@H]3CC=CC[C@H]23)cc1OCc1ccncc1 (racemic) | 158 nM | 15800 nM |  | 1260 nM | 12.6 | 
22 | COc1ccc(CCOc2cc(C3=NN(C4CCCCCC4)C(=O)[C@@H]4CC=CC[C@H]34)ccc2OC)cc1 (racemic) | 63.1 nM | > 63100 nM |  | 1260 nM | > 50 | 
23 | COc1ccc(C2=NNC(=O)[C@@H]3CC=CC[C@H]23)cc1OC (racemic) | 12600 nM |  |  |  |  | 
